E-sel inducer: E-selectin induction on HUVECs | P16581 | HUVEC E-selectin immunofluorescence imaging; normalized: neutral wells 0, TNF-alpha wells 100 | activation, % at 7.58 µM | actives 0.37% (n = 260,000) | AID 686992;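 active means mean E-selectin-positive cell signal at least 10% of the positive control, reached in at least 60% of replicates, without over 20% cell loss; inconclusive means no rule given, readout overlaps actives, possibly toxicity-flagged; inactive means the rest, including those meeting only one limit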
Target sequence (P16581 whole entry, looked up): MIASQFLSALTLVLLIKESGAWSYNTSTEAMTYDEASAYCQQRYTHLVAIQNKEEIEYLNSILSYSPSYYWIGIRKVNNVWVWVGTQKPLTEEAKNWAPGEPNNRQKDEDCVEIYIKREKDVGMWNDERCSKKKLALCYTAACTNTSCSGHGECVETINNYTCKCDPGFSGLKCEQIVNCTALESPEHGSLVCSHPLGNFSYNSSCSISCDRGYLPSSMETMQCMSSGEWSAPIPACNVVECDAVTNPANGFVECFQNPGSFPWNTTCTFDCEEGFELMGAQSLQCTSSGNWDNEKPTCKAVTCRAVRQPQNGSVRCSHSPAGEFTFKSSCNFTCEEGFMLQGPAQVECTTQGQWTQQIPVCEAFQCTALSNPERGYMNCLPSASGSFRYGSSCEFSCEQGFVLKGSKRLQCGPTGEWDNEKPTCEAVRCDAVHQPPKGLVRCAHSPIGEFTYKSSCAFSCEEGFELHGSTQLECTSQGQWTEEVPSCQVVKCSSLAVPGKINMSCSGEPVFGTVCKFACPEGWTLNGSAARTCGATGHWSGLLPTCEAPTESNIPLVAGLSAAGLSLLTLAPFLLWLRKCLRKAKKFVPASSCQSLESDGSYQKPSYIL
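Test system – human umbilical vein endothelial cells (HUVEC), E-selectin induction · Input – 3,000 HUVEC seeded per well · Buffer or medium – EGM-2, gelatin · Compound dosing – single-point compound dose · Detection – immunofluorescence imaging · Measure – percent E-selectin-positive cells · Controls – TNF-alpha high, DMSO low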
DENV2 CPE rescue: inhibitors of DENV2 cytopathic effect; actives 1.7% (n = 350,000); CPE inhibition, % at 9.99 µM; DENV2-infected cells, cytopathic effect rescue, plate reader; in the data active means CPE inhibition above about 20%, passing the limit was not always enough; inconclusive means no clear call, values can overlap the other calls; tested in BHK-21 cells;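 further: 0% = median of neutral control wells and 100% = median of positive control wells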
Statin myotox sup: suppressors of simvastatin-induced myotoxicity in C2C12 myotubes; ATP luminescence, 48 h; scaled: DMSO 0, geranylgeraniol control 100; rescue of ATP level, % at 7.49 µM; actives 0.78% (n = 330,000); AID 602340;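 active means mean ATP rescue above about 67%, or every replicate alone reaching that limit, limit read from the data, passing the limit was not always enough; inconclusive means no clear call, values can overlap the other calls; inactive means mean under the limit and some replicate under it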;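 further: myotubes were challenged with 10 µM simvastatin during compound exposure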
* hit, by the source's call; ? = inconclusive; . = no result shown; ! = not confirmed by another sample. Compounds with a hit are over-represented: about 2.2% of the library has one in this group of screens.

SMILES	E-sel inducer	DENV2 CPE rescue	Statin myotox sup
CCN(C(C)=O)c1cccc2ccccc12	.	.	147.3*
C[C@@H]1CN([C@@H](C)CO)C(=O)Cc2cc(NS(=O)(=O)c3ccccc3)ccc2O[C@H]1CN(C)Cc1ccc(Oc2ccccc2)cc1	-0.1	-26.3	22.3
COc1ccc2c3c([nH]c2c1)[C@H](CO)N(Cc1ccccc1Cl)CC31CN(C(C)=O)C1	-0.5	0.3	.
COc1ccc(C[C@H]2CCn3cc(nn3)COC[C@H](C(C)C)NC2=O)cc1	0.0	-4.5	.
Oc1ccccc1C=NNc1nc2ccccc2s1	-0.3	-1.7	6.2
COc1ccccc1NC(=O)N[C@@H]1CC[C@@H](CCNC(=O)c2ccc3c(c2)OCO3)O[C@@H]1CO	0.2	7.5	8.5
C[C@H](O)C#Cc1cnc2c(c1)C(=O)N([C@H](C)CO)C[C@H](C)[C@H](CN(C)CC1CCOCC1)O2	-0.4	4.3	-3.5
CCOC(=O)C1=C(C)NC(=O)NC1c1ccc(N(CC)CC)cc1 (centres undefined)	-0.1	7.5	10.4
CCOC(=O)N1CCN(CCC(=O)Nc2ccc(C)c(Br)c2)CC1	.	.	-3.3
C[C@@H]1CN([C@@H](C)CO)C(=O)c2cc(NC(=O)C3CC3)ccc2O[C@@H]1CN(C)Cc1ccc(Oc2ccccc2)cc1	.	79.0*	11.4
Cc1ccc(-c2nc3ccccc3n2C(C(=O)NC(C)(C)C)C2CC2)cc1 (centres undefined)	-0.2	31.1*	.
O=C(Nc1cc(F)ccc1F)N[C@@H]1CC[C@H](CCNC(=O)c2cnccn2)O[C@H]1CO	-0.2	32.5*	-7.0
O=C(NCc1ccc(F)cc1)C1CCCN(S(=O)(=O)c2ccc(-n3cnnn3)cc2)C1 (centres undefined)	.	-2.8	33.1
O=C1CN(C(=O)COC(=O)CCSc2ccccc2Cl)c2ccccc2N1	.	.	106.1*
O=C(CCc1ccccc1)Nc1ccc(N2CCOCC2)cc1	.	.	-4.3
C/C=C/c1cnc2c(c1)C(=O)N([C@H](C)CO)C[C@@H](C)[C@@H](CN(C)C(=O)Nc1ccccc1F)O2	-0.1	30.2*	.
COc1cccc(NC(=O)CN(C)C(=O)CCSc2ccc(C)cc2)c1	-0.7	-7.0	4.9
COCCNC(=O)C[C@H]1C[C@H]2c3cc(NC(=O)CN(C)C)ccc3O[C@H]2[C@@H](CO)O1	-0.1	3.3	2.9
OC[C@H]1[C@@H](c2ccccc2)C2(CN(Cc3nccs3)C2)N1CC1CCOCC1	0.3	-5.0	.
CN1C(=O)[C@H]2[C@@H](c3ccccc3)N[C@]3(CCCN(Cc4ccco4)C3=O)[C@H]2C1=O	-0.2	-13.8	-4.0
C[C@@H]1CCCCO[C@H](CN(C)C(=O)NC2CCCCC2)[C@@H](C)CN([C@H](C)CO)C(=O)c2cc(NC(=O)CCCCCC(=O)Nc3ccccc3N)ccc2O1	-0.1	112.1*	.
CC(=O)N1[C@H](CO)[C@@H](c2ccccc2)[C@H]1CN(C)S(=O)(=O)c1ccccc1	0.8	4.4	-1.4
C[C@@H]1CN([C@H](C)CO)C(=O)Cc2cc(NC(=O)CCC(F)(F)F)ccc2O[C@H]1CN(C)Cc1ccc2c(c1)OCO2	-3.0	44.8*	22.1
COc1ccccc1NCC(=O)N/N=C(\C)c1ccc(Br)s1	.	23.2*	-1.1
CC(C)NC(=O)N(C)C[C@H]1Oc2ccc(NC(=O)CCCN(C)C)cc2C(=O)N([C@H](C)CO)C[C@@H]1C	1.6	0.5	4.6
SMILES	E-sel inducer	DENV2 CPE rescue	Statin myotox sup
COCC(=O)N1[C@H](CO)[C@H](c2ccccc2)C12CN(C(=O)c1cccc(F)c1)C2	-0.2	-6.7	.
COCC#Cc1ccc([C@@H]2[C@@H](CO)N3CCCCN(S(=O)(=O)c4ccccc4C)C[C@@H]23)cc1	-0.4	-2.2	.
CCCCCCCC1c2c(c(C)c(C)oc2=O)Oc2c(C)c(C)oc(=O)c21	-0.1	89.5*	22.8
CC(c1nc2ccccc2c(=O)[nH]1)N1CCN(C)CC1 (centres undefined)	.	.	117.0*
O=C(Cc1ccccc1)N1CC[C@@H]2[C@H]1c1cc(C#Cc3ccccc3)ccc1N[C@@H]2CO	-1.0	-6.2	36.2
O=C(NC1CCCC1)[C@H]1[C@H](CO)[C@H]2Cn3c(ccc(-c4cccnc4)c3=O)[C@@H]1N2CC1CC1	-1.1	4.5	-8.8
c1coc(CNc2ncnc3[nH]ncc23)c1	.	-4.0	0.5
CCOC(=O)N1CCC(NC(=O)c2cccc3c2C(=O)N(CCOC)C3)CC1	-2.3	62.5*	0.0
Cn1cnc(S(=O)(=O)N2CC[C@@H]3[C@H]2c2cc(C#Cc4ccc(F)cc4)ccc2N[C@@H]3CO)c1	0.1	3.4	-14.3
CC(=O)c1cccc(NC(=O)c2noc3c2CCc2ccccc2-3)c1	.	21.9*	-5.4
Cc1ccc(S(=O)(=O)N2C3CCCCC3O[C@H]2CC(=O)c2cccs2)cc1 (some centres undefined)	-0.1	47.7*	.
C[C@@H]1CN([C@@H](C)CO)C(=O)Cc2cc(NC(=O)Nc3cccc4ccccc34)ccc2O[C@@H]1CN(C)Cc1ccc(C(=O)Nc2ccccc2N)cc1	24.6	-10.4	.
O=S(=O)(c1cccc(F)c1)N1CC[C@H]2[C@H](CO)Nc3ccc(-c4cccc(F)c4)cc3[C@H]21	-0.7	18.7	17.5
CCOC(=O)c1cn(CC)c2cc(N3CCN(C)CC3)c(F)cc2c1=O	0.0	?	-0.1
Cc1ccc(NC(=O)C2CCCCC2)cc1C	0.0	70.0*	6.4
CCCC(C)C1c2c(c(C)c(C)oc2=O)Oc2c(C)c(C)oc(=O)c21 (centres undefined)	-0.5	.	5.8
COC(=O)c1nnn(-c2ccccc2)c1N	.	.	0.1
O=C(NCC[C@H]1CC[C@H](NS(=O)(=O)c2cccc(F)c2)[C@H](CO)O1)C1CC1	0.1	-4.0	0.1
C=CCNc1nc(NCc2ccc(NC(C)=O)cc2)c2sc(-c3ccccc3)cc2n1	1.2	6.0	-15.6
Cc1cccc(S(=O)(=O)N[C@@H]2CC[C@@H](CCNC(=O)Nc3cc(F)ccc3F)O[C@@H]2CO)c1	-0.1	39.1*	-22.2
C[C@H]1CN([C@@H](C)CO)S(=O)(=O)c2ccc(-c3ccccc3)cc2O[C@@H]1CN(C)C	-0.1	4.2	-6.4
Cc1ccc(NC(=O)CN(C)CC(=O)Nc2c(C)cccc2C)c(Br)c1	.	.	96.7*
C[C@@H]1CN([C@@H](C)CO)C(=O)c2cc(NS(=O)(=O)c3ccccc3)ccc2O[C@@H](C)CCCCO[C@H]1CN(C)C(=O)CCCN(C)C	0.5	8.4	.
Cc1noc(C)c1NC(=O)N(C)C[C@H]1Oc2ccc(NS(=O)(=O)c3c(C)noc3C)cc2C(=O)N([C@H](C)CO)C[C@@H]1C	30.9*!	30.5*!	-6.2
COc1ccc(Nc2c[nH]c(=O)[nH]c2=O)cc1	3.2	-2.3	7.0
Cc1cc(NC(=O)c2ccccc2Cl)no1	.	.	-4.2

Source: PubChem (Broad Institute)
